Results: ChEMBL document CHEMBL1143146, “Multicomponent reactions in fungicide research: the discovery of mandipropamid” (2008)
≈ marks a conversion by molar mass, not a printed value.

Tests used:
Phytophthora infestans = test: Antifungal activity against Phytophthora infestans in tomato late blight after 4 days; type: functional; settings: 96 h
Procedure, shortened: (§1)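 Greenhouse trials on whole plants. Disease incidence read after incubation at 20 °C and 95% relative humidity: 4 days on tomato, 6 days on grape. Potency is given as EC80, the concentration in mg L-1 (ppm) giving 80% activity.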

Plasmopara viticola = test: Antifungal activity against Plasmopara viticola in grape downy mildew after 6 days; type: functional; settings: 144 h; procedure, shortened: as §1

Compound	EC80 (Phytophthora infestans) [µg/mL]	EC80 (Plasmopara viticola) [µg/mL]
C#CCOc1ccc(CCNC(=O)C(NS(=O)(=O)N(C)C)c2ccc(C)c(C)c2)cc1OC (stereo not given)	12.2 (≈ 25.8 µM)	28.7 (≈ 60.6 µM)
C#CCOc1ccc(CCNC(=O)C(OCC#C)c2ccc(C)c(C)c2)cc1OC (stereo not given)	3.2 (≈ 7.89 µM)	1.6 (≈ 3.95 µM)
C#CCOc1ccc(CCNC(=O)C(NS(=O)(=O)N(C)C)c2ccc(OC)cc2)cc1OC (stereo not given)	8 (≈ 16.8 µM)	34.9 (≈ 73.4 µM)
C#CCOc1ccc(CCNC(=O)C(OCC#C)c2ccc3c(c2)Cc2ccccc2-3)cc1OC (stereo not given)	4.8 (≈ 10.3 µM)	19.3 (≈ 41.5 µM)
C#CCOc1ccc(CCNC(=O)C(COc2ccc(C)cc2)OCC#C)cc1OC (stereo not given)	0.1 (≈ 0.237 µM)	1.8 (≈ 4.27 µM)
C#CCOc1ccc(CCNC(=O)C(OCC#C)c2ccc(OC)cc2)cc1OC (stereo not given)	2.3 (≈ 5.64 µM)	1.6 (≈ 3.93 µM)
C#CCOc1ccc(CCNC(=O)C(NS(=O)(=O)N(C)C)c2ccc(Cl)cc2)cc1OC (stereo not given)	10.6 (≈ 22.1 µM)	13.8 (≈ 28.8 µM)
C#CCOc1ccc(CCNC(=O)C(OCC#C)c2ccc(F)cc2)cc1OC (stereo not given)	1.8 (≈ 4.55 µM)	3.4 (≈ 8.6 µM)
C#CCOc1ccc(CCNC(=O)C(NS(=O)(=O)N(C)C)c2ccc(F)cc2)cc1OC (stereo not given)	45.7 (≈ 98.6 µM)	78.3 (≈ 169 µM)
C#CCOc1ccc(CCNC(=O)C(OCC#C)c2ccc(Br)cc2F)cc1OC (stereo not given)	5.3 (≈ 11.2 µM)	1.8 (≈ 3.79 µM)
C#CCOc1ccc(CCNC(=O)C(OCC#C)c2ccc(C(F)(F)F)cc2)cc1OC (stereo not given)	8 (≈ 18 µM)	11.6 (≈ 26 µM)
C#CCOc1ccc(CCNC(=O)C(NS(=O)(=O)N(C)C)c2ccc(OCC)cc2)cc1OC (stereo not given)	24.7 (≈ 50.4 µM)	35 (≈ 71.5 µM)
C#CCOc1ccc(CCNC(=O)C(NS(=O)(=O)N(C)C)c2ccc(C(F)(F)F)cc2)cc1OC (stereo not given)	3.4 (≈ 6.62 µM)	5.8 (≈ 11.3 µM)
C#CCOc1ccc(CCNC(=O)C(OCC#C)c2ccc(COC)cc2)cc1OC (stereo not given)	2.6 (≈ 6.17 µM)	13.8 (≈ 32.7 µM)
C#CCOc1ccc(CCNC(=O)C(CC2=C(C)CCCC2(C)C)OCC#C)cc1OC (stereo not given)	51.4 (≈ 117 µM)	124 (≈ 283 µM)
C#CCOc1ccc(CCNC(=O)C(OCC#C)c2cccc(Cl)c2)cc1OC (stereo not given)	3.7 (≈ 8.98 µM)	2.4 (≈ 5.83 µM)
C#CCOc1ccc(CCNC(=O)C(OCC#C)c2cccnc2)cc1OC (stereo not given)	186 (≈ 492 µM)	> 200
C#CCOc1ccc(CCNC(=O)C(NS(=O)(=O)N(C)C)c2ccc(Br)cc2)cc1OC (stereo not given)	7.8 (≈ 14.9 µM)	39.4 (≈ 75.1 µM)
C#CCOc1ccc(CCNC(=O)C(OCC#C)c2cc(F)c(F)c(F)c2)cc1OC (stereo not given)	26.2 (≈ 60.7 µM)	19.7 (≈ 45.7 µM)
C#CCOc1ccc(CCNC(=O)C(OCC#C)c2ccccc2Cl)cc1OC (stereo not given)	81.1 (≈ 197 µM)	> 200

Compound	EC80 (Phytophthora infestans) [µg/mL]	EC80 (Plasmopara viticola) [µg/mL]
C#CCOc1ccc(CCNC(=O)C(OCC#C)c2ccccc2)cc1OC (stereo not given)	0.5 (≈ 1.32 µM)	1.3 (≈ 3.44 µM)
C#CCOc1ccc(CCNC(=O)C(NS(=O)(=O)N(C)C)c2ccccc2C)cc1OC (stereo not given)	> 200	> 200
C#CCOc1ccc(CCNC(=O)C(OCC#C)c2cccc(C)c2)cc1OC (stereo not given)	6.4 (≈ 16.3 µM)	1.7 (≈ 4.34 µM)
C#CCOc1ccc(CCNC(=O)C(OCC#C)c2ccc(C=C)cc2)cc1OC (stereo not given)	3.3 (≈ 8.18 µM)	2 (≈ 4.96 µM)
C#CCOc1ccc(CCNC(=O)C(OCC#C)c2cccc(C(F)(F)F)c2)cc1OC (stereo not given)	5 (≈ 11.2 µM)	3.8 (≈ 8.53 µM)
C#CCOc1ccc(CCNC(=O)C(OCC#C)c2cccc(Cl)c2Cl)cc1OC (stereo not given)	168 (≈ 377 µM)	25.5 (≈ 57.1 µM)
C#CCOc1ccc(CCNC(=O)C(NS(=O)(=O)N(C)C)c2ccc(SC)cc2)cc1OC (stereo not given)	34.9 (≈ 71 µM)	16.2 (≈ 33 µM)
C#CCOc1ccc(CCNC(=O)C(OCC#C)c2ccc(C)c(Cl)c2)cc1OC (stereo not given)	2.4 (≈ 5.63 µM)	1.5 (≈ 3.52 µM)
C#CCOc1ccc(CCNC(=O)C(COCc2ccccc2)OCC#C)cc1OC (stereo not given)	0.3 (≈ 0.712 µM)	20.4 (≈ 48.4 µM)
C#CCOc1ccc(CCNC(=O)C(OCC#C)c2cc(Cl)cc(Cl)c2Cl)cc1OC (stereo not given)	> 200	44.2 (≈ 91.9 µM)
C#CCOc1ccc(CCNC(=O)C(OCC#C)c2cccc(F)c2)cc1OC (stereo not given)	10.2 (≈ 25.8 µM)	1.8 (≈ 4.55 µM)
C#CCOc1ccc(CCNC(=O)C(OCC#C)c2ccc(Cl)cc2)cc1OC (stereo not given) [MANDIPROPAMID]	0.1 (≈ 0.243 µM)	1.2 (≈ 2.91 µM)
C#CCOc1ccc(CCNC(=O)C(NS(=O)(=O)N(C)C)c2ccc(CCC)cc2)cc1OC (stereo not given)	3.1 (≈ 6.36 µM)	16.7 (≈ 34.2 µM)
C#CCOc1ccc(CCNC(=O)C(OCC#C)c2cccs2)cc1OC (stereo not given)	2.1 (≈ 5.48 µM)	1.4 (≈ 3.65 µM)
C#CCOc1ccc(CCNC(=O)C(COc2ccc(Cl)cc2)OCC#C)cc1OC (stereo not given)	0.02 (≈ 0.0453 µM)	0.6 (≈ 1.36 µM)
C#CCOc1ccc(CCNC(=O)C(OCC#C)c2ccc3c(c2)OCCO3)cc1OC (stereo not given)	16.7 (≈ 38.3 µM)	2.2 (≈ 5.05 µM)
C#CCOc1ccc(CCNC(=O)C(OCC#C)c2ccc(SC)cc2)cc1OC (stereo not given)	7.6 (≈ 17.9 µM)	5.3 (≈ 12.5 µM)
C#CCOc1ccc(CCNC(=O)C(NS(=O)(=O)N(C)C)c2ccc(C)cc2)cc1OC (stereo not given)	2.5 (≈ 5.44 µM)	3.2 (≈ 6.96 µM)
C#CCOc1ccc(CCNC(=O)C(NS(=O)(=O)N(C)C)c2ccccc2)cc1OC (stereo not given)	81.2 (≈ 182 µM)	28.5 (≈ 64 µM)
C#CCOc1ccc(CCNC(=O)C(OCC#C)c2ccc(C(C)C)cc2)cc1OC (stereo not given)	6.1 (≈ 14.5 µM)	2.8 (≈ 6.67 µM)

Compound	EC80 (Phytophthora infestans) [µg/mL]	EC80 (Plasmopara viticola) [µg/mL]
C#CCOc1ccc(CCNC(=O)C(OCC#C)c2ccc(Br)cc2)cc1OC (stereo not given)	3.4 (≈ 7.45 µM)	2.6 (≈ 5.7 µM)
C#CCOc1ccc(CCNC(=O)C(NS(=O)(=O)N(C)C)c2ccc(OC(F)(F)F)cc2)cc1OC (stereo not given)	18.8 (≈ 35.5 µM)	46.4 (≈ 87.6 µM)
C#CCOc1ccc(CCNC(=O)C(OCC#C)c2cccc(Br)c2)cc1OC (stereo not given)	4.9 (≈ 10.7 µM)	4.9 (≈ 10.7 µM)
C#CCOc1ccc(CCNC(=O)C(OCC#C)C2CCCCC2)cc1OC (stereo not given)	47.6 (≈ 124 µM)	5.3 (≈ 13.8 µM)
C#CCOc1ccc(CCNC(=O)C(OCC#C)c2ccc(F)cc2F)cc1OC (stereo not given)	4.6 (≈ 11.1 µM)	5 (≈ 12.1 µM)
C#CCOc1ccc(CCNC(=O)C(OCC#C)c2ccc(CCC)cc2)cc1OC (stereo not given)	4.4 (≈ 10.5 µM)	1.7 (≈ 4.05 µM)
C#CCOc1ccc(CCNC(=O)C(OCC#C)c2cccc(OC)c2)cc1OC (stereo not given)	46.2 (≈ 113 µM)	1.7 (≈ 4.17 µM)
C#CCOc1ccc(CCNC(=O)C(OCC#C)c2ccc(CC)cc2)cc1OC (stereo not given)	7.5 (≈ 18.5 µM)	3.1 (≈ 7.64 µM)
C#CCOc1ccc(CCNC(=O)C(OCC#C)c2ccc(C)cc2)cc1OC (stereo not given)	9.7 (≈ 24.8 µM)	5.2 (≈ 13.3 µM)
C#CCOc1ccc(CCNC(=O)C(NS(=O)(=O)N(C)C)c2ccc(Cl)c(Cl)c2)cc1OC (stereo not given)	19.2 (≈ 37.3 µM)	51.5 (≈ 100 µM)
C#CCOc1ccc(CCNC(=O)C(OCC#C)c2cc(C)cc(C)c2)cc1OC (stereo not given)	41.9 (≈ 103 µM)	56.4 (≈ 139 µM)
C#CCOc1ccc(CCNC(=O)C(NS(=O)(=O)N(C)C)c2ccc(F)c(Cl)c2)cc1OC (stereo not given)	186 (≈ 374 µM)	59.8 (≈ 120 µM)
C#CCOc1ccc(CCNC(=O)C(OCC#C)c2ccc(CCCC)cc2)cc1OC (stereo not given)	25.9 (≈ 59.7 µM)	10.4 (≈ 24 µM)
C#CCOc1ccc(CCNC(=O)C(NS(=O)(=O)N(C)C)c2ccc(C(C)C)cc2)cc1OC (stereo not given)	26.2 (≈ 53.7 µM)	14.6 (≈ 29.9 µM)
C#CCOc1ccc(CCNC(=O)C(NS(=O)(=O)N(C)C)c2ccc(C(C)(C)C)cc2)cc1OC (stereo not given)	143 (≈ 285 µM)	20.2 (≈ 40.3 µM)
C#CCOc1ccc(CCNC(=O)C(Cc2ccc(Cl)cc2)OCC#C)cc1OC (stereo not given)	26.3 (≈ 61.7 µM)	18.6 (≈ 43.7 µM)
C#CCOc1ccc(CCNC(=O)C(OCC#C)c2ccc(Cl)c(Cl)c2)cc1OC (stereo not given)	4.8 (≈ 10.8 µM)	3.4 (≈ 7.62 µM)
C#CCOc1ccc(CCNC(=O)C(NS(=O)(=O)N(C)C)c2cccc(C)c2)cc1OC (stereo not given)	150 (≈ 326 µM)	116 (≈ 253 µM)
C#CCOc1ccc(CCNC(=O)C(NS(=O)(=O)N(C)C)c2ccc(CC)cc2)cc1OC (stereo not given)	2.6 (≈ 5.49 µM)	5.1 (≈ 10.8 µM)
C#CCOc1ccc(CCNC(=O)C(NS(=O)(=O)N(C)C)c2ccc(F)c(F)c2)cc1OC (stereo not given)	110 (≈ 228 µM)	46.3 (≈ 96.2 µM)
